This is an account of results in ChEMBL document CHEMBL1165878, “First biological evaluation of developed 3-benzyloxyfluorenes as novel class of MDR modulators” (Eur J Med Chem, 2010).

The target of series [1] is T1, ATP-dependent translocase ABCB1 (Homo sapiens, UniProt P08183). As to the kind of experiment: Inhibition of ABCB1 efflux pump-mediated rhodamine 123 uptake expressed in mouse L5178Y cells assessed as fluorescence activity ratio at 10 uM. The format is cell-based. In short, it runs like this:
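Mouse T lymphoma L5178Y parental line and an mdr1-retrovirally transfected subline overexpressing only ABCB1, grown in McCoy's 5A with 10% heat-inactivated horse serum and 2 mM glutamine. Rhodamine 123 uptake measured by flow cytometry, 1 ×10⁴ cells each, after resuspension in PBS. FAR = fluorescence of treated ABCB1 subline over parental line, each corrected to untreated control; mean of two determinations.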

A short description of series [2]: Lipophilicity, log P of the compound. Conditions: octanol/water. The series is classed as physicochemical.
The target of series [3] is T1, ATP-dependent translocase ABCB1. As to the kind of experiment: Inhibition of ABCB1 efflux pump-mediated rhodamine 123 uptake expressed in mouse L5178Y cells assessed as fluorescence activity ratio at 1 uM. The format is cell-based.

T1 sequence (P08183 whole entry): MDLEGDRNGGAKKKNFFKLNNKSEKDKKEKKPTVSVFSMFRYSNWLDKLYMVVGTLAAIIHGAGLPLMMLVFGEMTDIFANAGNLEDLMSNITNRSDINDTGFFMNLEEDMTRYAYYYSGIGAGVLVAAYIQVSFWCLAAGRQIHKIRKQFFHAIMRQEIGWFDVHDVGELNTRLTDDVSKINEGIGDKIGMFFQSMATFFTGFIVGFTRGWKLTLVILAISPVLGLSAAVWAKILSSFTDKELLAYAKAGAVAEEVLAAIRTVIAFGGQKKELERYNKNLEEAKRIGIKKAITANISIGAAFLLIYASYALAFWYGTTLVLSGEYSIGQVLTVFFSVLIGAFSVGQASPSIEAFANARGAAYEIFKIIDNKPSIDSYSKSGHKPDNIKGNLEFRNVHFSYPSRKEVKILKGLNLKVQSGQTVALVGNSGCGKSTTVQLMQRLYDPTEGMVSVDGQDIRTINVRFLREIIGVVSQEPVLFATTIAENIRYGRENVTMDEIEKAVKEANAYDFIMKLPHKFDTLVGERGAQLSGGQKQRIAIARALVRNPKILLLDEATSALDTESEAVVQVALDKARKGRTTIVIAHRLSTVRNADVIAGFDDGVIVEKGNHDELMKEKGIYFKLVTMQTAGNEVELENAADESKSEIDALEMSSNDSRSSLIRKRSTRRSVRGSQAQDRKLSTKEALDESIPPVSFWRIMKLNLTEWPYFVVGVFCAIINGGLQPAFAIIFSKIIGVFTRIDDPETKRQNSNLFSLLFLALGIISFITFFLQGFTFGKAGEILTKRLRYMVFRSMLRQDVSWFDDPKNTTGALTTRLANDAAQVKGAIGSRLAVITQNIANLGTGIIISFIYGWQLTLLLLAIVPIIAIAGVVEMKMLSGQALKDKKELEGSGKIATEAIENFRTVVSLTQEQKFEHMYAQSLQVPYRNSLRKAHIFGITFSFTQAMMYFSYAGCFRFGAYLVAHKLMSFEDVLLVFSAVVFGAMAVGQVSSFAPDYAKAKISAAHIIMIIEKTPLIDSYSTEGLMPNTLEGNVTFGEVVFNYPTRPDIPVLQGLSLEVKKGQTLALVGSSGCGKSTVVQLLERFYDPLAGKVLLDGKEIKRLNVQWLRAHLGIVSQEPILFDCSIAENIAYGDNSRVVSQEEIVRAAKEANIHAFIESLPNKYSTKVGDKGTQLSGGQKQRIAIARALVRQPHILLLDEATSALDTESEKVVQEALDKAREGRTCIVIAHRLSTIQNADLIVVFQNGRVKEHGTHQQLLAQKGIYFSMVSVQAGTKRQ

On to `Oc1ccc2oc3ncc(OCc4ccc(Cl)cc4)c(-c4ccc(Cl)cc4)c3c2c1`, for which the Ratio in series [1] came out at 5.92; in series [3], 1.11. The same compound registered a logP in series [2] of 6.59.

On to `Oc1ccc2oc3ncc(OCc4cccc(Cl)c4)c(-c4cccc(Cl)c4)c3c2c1`, for which the Ratio turned out to be 17.14 in series [1] and 1 in series [3]. Besides, the logP in series [2] was 6.59.

With `Oc1ccc2oc3ncc(OCc4ccc(Cl)cc4)c(-c4cccc(Cl)c4)c3c2c1`, the Ratio in series [1] worked out at 2.61; in series [3], 1.81. In series [2], this compound yielded a logP of 6.59.

For the compound `Oc1ccc2oc3ncc(OCc4ccc(Cl)cc4)c(-c4ccccc4)c3c2c1`, the Ratio in series [1] came out at 56.85; in series [3], 1.23. For the same compound, in series [2], the logP came to 5.97.

Take `Oc1ccc2oc3ncc(OCc4ccccc4)c(-c4ccc(Cl)cc4)c3c2c1`: the Ratio in series [1] was determined as 95.58; in series [3], 3.04. Moreover, in series [2], the log partition coefficient (logP) amounted to 5.97.

On to `Oc1ccc2oc3ncc(OCc4ccccc4)c(-c4cccc(Cl)c4)c3c2c1`, for which the Ratio in series [1] is reported as 10.47; in series [3], 1.35. This compound also registered a lipophilicity (logP) in series [2] of 5.97.

Turning to `Oc1ccc2oc3ncc(OCc4cccc(Cl)c4)c(-c4ccccc4)c3c2c1`, the Ratio turned out to be 57.42 in series [1] and 1.26 in series [3]. In series [2], this compound registered a logP of 5.97.

Consider `Oc1ccc2oc3ncc(OCc4ccccc4)c(-c4ccccc4)c3c2c1`, for which the Ratio is listed as 34.49 in series [1] and 1.75 in series [3]. This compound also came in with a lipophilicity (logP) in series [2] of 5.38.

For the compound `Oc1ccc2oc3ncc(OCc4cccc(Cl)c4)c(-c4ccc(Cl)cc4)c3c2c1`, the Ratio is recorded as 21.48 in series [1] and 1.53 in series [3]. The lipophilicity (logP) in series [2] was found to be 6.59.

As a reminder, the logP is a log measure of how a compound divides between an organic and an aqueous phase.
